As usually defined, the MIC is the lowest concentration found to suppress growth. A lower MIC goes with greater potency. Usually MIC50 stands for the lowest concentration that inhibits either 50% of growth or 50% of the strains tested, depending on the study. The MIC90 is an inhibitory concentration at the 90% level, which refers to growth in some studies and to a panel of isolates in others. High values mean lower susceptibility, low ones higher susceptibility.

In brackets after ≈: the same amount, converted by molar mass.

Common to all, as to format: functional
Data set [1] deals with Candida albicans. Put plainly: In vitro antifungal activity against 40 strains of Candida albicans at pH 5.8; (range is from 2 to 128). An outline of the steps: (§1)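 Broth serial-dilution MIC against 40 clinical C. albicans isolates from hospitalized patients, grown in Sabouraud broth at pH 7.2 or 5.8. Cells were pre-grown 18 h at 37 °C, inoculated at 10³/mL, and read at 24 h, 37 °C. Doubling dilutions ran 0.25–256 μg/mL from a DMSO/water solution. MIC was the lowest concentration with no visible growth against a DMSO/water blank.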

Data set [2] has as its system Candida. Put plainly: Tested In vitro for antifungal activity against Candida species. at pH 7.2; (percent of resistant species at 256 ug/mL). An outline of the steps: (§2)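 Broth serial-dilution test in Sabouraud broth at pH 7.2 or 5.8, against 3 fresh clinical non-albicans isolates (two C. glabrata, one C. krusei). Inocula were 10³/mL, pre-grown 18 h at 37 °C. Compound was twofold-diluted over 0.25–256 µg/mL and read at 24 h, 37 °C for visible growth.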

For data set [3], the system named is Candida. Nature of the data set: Tested in vitro for antifungal activity against Candida species. at pH 5.8 (percent of resistant species at 256 ug/mL). In short, it runs like this:
as §2

In data set [4] the test system is Candida albicans. Put plainly: In vitro antifungal activity against 40 strains of Candida albicans at pH 5.8. In short, it runs like this:
as §1

Data set [5] deals with Lanosterol 14-alpha demethylase (Candida albicans (strain SC5314 / ATCC MYA-2876) (Yeast), UniProt P10613). Put plainly: Anticandida activity- (MIC90 compound) / (MIC90 bifonazole).
Data set [6] deals with Candida albicans. Nature of the data set: In vitro antifungal activity against 40 strains of Candida albicans at pH 5.8; (percent of resistant species at 256 ug/mL). An outline of the steps:
(§3)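 Broth serial-dilution test in Sabouraud broth at pH 7.2 or 5.8, against 40 fresh clinical C. albicans isolates from hospitalized patients. Inocula were 10³/mL, pre-grown 18 h at 37 °C in Sabouraud dextrose broth. Compound from a DMSO/water stock was twofold-diluted over 0.25–256 µg/mL. Visible growth was read at 24 h, 37 °C.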

The test system of data set [7] is Candida albicans. Nature of the data set: In vitro antifungal activity against 40 strains of Candida albicans at pH 7.2; (percent of resistant species at 256 ug/mL). In short, it runs like this:
as §3

For data set [8], the system named is Candida albicans. Nature of the data set: In vitro antifungal activity against 40 strains of Candida albicans at pH 7.2; minimum inhibitory concentration (range is from 2 to 256). In short, it runs like this: as §1
For data set [9], the system named is Candida. Nature of the data set: Tested In vitro for antifungal activity against Candida species. at pH 7.2; (range is from 8 to 128). In short, it runs like this:
(§4)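 Liquid serial-dilution MIC against 3 freshly isolated clinical Candida strains (two C. glabrata, one C. krusei) in Sabouraud broth at pH 7.2 or 5.8. Inoculum was 10³/mL after 18 h pre-culture at 37 °C, read at 24 h, 37 °C. Range was 0.25–256 μg/mL. Endpoint was no visible growth versus a DMSO/water blank.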

Data set [10] deals with Candida. Put plainly: Tested in vitro for antifungal activity against Candida species. at pH 5.8 (range is from 16 to 256). An outline of the steps:
as §4

The test system of data set [11] is Candida. Put plainly: Tested In vitro for antifungal activity against Candida species. at pH 7.2. In short, it runs like this: as §4
Data set [12] concerns Candida. Nature of the data set: Tested in vitro for antifungal activity against Candida species. at pH 5.8. In short, it runs like this:
as §4

Data set [13] deals with Candida albicans. Put plainly: In vitro antifungal activity against 40 strains of Candida albicans at pH 7.2. In short, it runs like this:
as §1

In data set [14] the test system is Candida. Put plainly: In vitro antifungal activity against candida Spp (Candida glabrata, Candida krusei) at pH 5.8,(percent of resistant species at 256 ug/mL). An outline of the steps: as §2
Data set [15] deals with Candida albicans. Put plainly: In vitro antifungal activity against 40 strains at pH 7.2 minimum inhibitory concentration. In short, it runs like this: (§5)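 Inocula were 10³/mL, pre-grown 18 h at 37 °C. MIC is the lowest concentration with no visible growth versus a DMSO/water blank at 24 h, 37 °C. The mean MIC is ΣMICi over the total strain number; MIC50/MIC90 cover 50%/90% of strains.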

The subject of data set [16] is Candida. Nature of the data set: Tested in vitro for antifungal activity against candida Spp (Candida glabrata, Candida krusei) at pH 7.2 (percent of resistant species at 256 ug/mL). In short, it runs like this: as §2
The subject of data set [17] is Candida albicans. Nature of the data set: In vitro antifungal activity against 40 strains at pH 7.2. In short, it runs like this:
as §5

Data set [18] concerns Candida albicans. Nature of the data set: In vitro antifungal activity against 40 strains at pH 7.2,(percent of resistant species at 256 ug/mL). In short, it runs like this: as §3
Data set [19] concerns Candida. Nature of the data set: Tested In vitro for antifungal activity against candida Spp (Candida glabrata, Candida krusei) at pH 5.8. An outline of the steps:
(§6)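 Inocula were 10³/mL, pre-grown 18 h at 37 °C. MIC is the lowest concentration with no visible growth versus a blank at 24 h, 37 °C. The mean MIC is ΣMICi over the strain number; MIC50/MIC90 are also reported.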

The test system of data set [20] is Candida. Put plainly: Tested In vitro for antifungal activity against candida Spp (Candida glabrata, Candida krusei) at pH 7.2. In short, it runs like this: as §6
Data set [21] has as its system Candida albicans. Put plainly: Tested In vitro for antifungal activity at pH 5.8.
Data set [22] relates to Candida albicans. Nature of the data set: In vitro antifungal activity against 40 strains at pH 5.8,(percent of resistant species at 256 ug/mL). An outline of the steps:
as §3

For data set [23], the system named is Candida albicans. Nature of the data set: In vitro antifungal activity against 40 strains of Candida albicans at pH 5.8; value ranges from 128 to >256. An outline of the steps:
as §1

The subject of data set [24] is Candida albicans. Put plainly: In vitro antifungal activity against 40 strains of Candida albicans at pH 7.2; minimum inhibitory concentration ( range is from 32 to 128). An outline of the steps:
as §1

Data set [25] deals with Candida. Put plainly: Tested In vitro for antifungal activity against Candida species. at pH 7.2; value ranges from 256 to >256. An outline of the steps: as §4
For data set [26], the system named is Candida. Nature of the data set: Tested in vitro for antifungal activity against Candida species. at pH 5.8; value ranges from 256 to >256. An outline of the steps:
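Fresh clinical isolates (two C. glabrata, one C. krusei) were pre-grown 18 h at 37 °C in Sabouraud dextrose broth. Broth double-dilution was run in Sabouraud broth at pH 5.8 or 7.2 over 0.25–256 µg/mL from a DMSO/water stock, with 10³/mL inoculum.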

Sequence of Lanosterol 14-alpha demethylase (P10613 whole entry): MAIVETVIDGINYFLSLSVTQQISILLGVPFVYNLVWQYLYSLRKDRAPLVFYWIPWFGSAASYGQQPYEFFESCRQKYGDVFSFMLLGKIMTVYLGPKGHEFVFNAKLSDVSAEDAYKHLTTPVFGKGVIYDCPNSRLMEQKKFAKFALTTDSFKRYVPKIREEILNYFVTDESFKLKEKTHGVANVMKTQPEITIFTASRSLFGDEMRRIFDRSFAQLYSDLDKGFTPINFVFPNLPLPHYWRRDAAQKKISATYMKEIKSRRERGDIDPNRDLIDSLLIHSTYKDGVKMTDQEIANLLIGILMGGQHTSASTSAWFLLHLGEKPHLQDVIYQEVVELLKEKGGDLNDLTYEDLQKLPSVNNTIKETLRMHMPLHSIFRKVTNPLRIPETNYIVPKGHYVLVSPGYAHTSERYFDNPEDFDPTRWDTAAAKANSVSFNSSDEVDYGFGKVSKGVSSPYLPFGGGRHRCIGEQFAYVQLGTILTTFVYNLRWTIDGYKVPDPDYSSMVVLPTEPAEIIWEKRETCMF

Turning to `O=[N+]([O-])c1ccc(-c2c[nH]cc2[C@@H](c2ccc(Cl)cc2Cl)n2ccnc2)cc1`, the Range worked out at 128 µg/mL with Candida albicans [1], 256 µg/mL in the data set with Candida albicans [8], 128 µg/mL with Candida [9] and 256 µg/mL in the data set on Candida [10]. The Resistance with Candida [2], in the data set on Candida [3], in the data set on Candida albicans [6] and in the data set with Candida albicans [7] was 0% in each case. Also, the MIC worked out at 15 µg/mL (≈ 36.4 µM) against Candida albicans [4], 56 µg/mL (≈ 136 µM) in the data set with Candida [11], 133 µg/mL (≈ 323 µM) against Candida [12] and 14.7 µg/mL (≈ 35.6 µM) against Candida albicans [13]. Further, the MIC50 against Candida albicans [4] is 8 µg/mL (≈ 19.4 µM); in the data set with Candida [11], 32 µg/mL (≈ 77.4 µM); with Candida [12], 128 µg/mL (≈ 310 µM); against Candida albicans [13], 8 µg/mL (≈ 19.4 µM). Further, the MIC90 against Candida albicans [4] was determined as 8 µg/mL (≈ 19.4 µM); in the data set with Candida [11], 128 µg/mL (≈ 310 µM); against Candida [12] it was 256 µg/mL (≈ 619 µM); in the data set on Candida albicans [13] it was 8 µg/mL (≈ 19.4 µM). The Ratio in data set [5] is recorded as 1.5.
Consider `c1ccc(-c2ccc(C(c3ccccc3)n3ccnc3)cc2)cc1` (configuration not stated) [BIFONAZOLE], for which the Resistance in the data set on Candida [14], in the data set on Candida [16], in the data set with Candida albicans [18] and in the data set with Candida albicans [22] was 0% each time. The Range in the data set on Candida albicans [15] turned out to be 0.5 µg/mL; with Candida [19] it was 2 µg/mL; in the data set on Candida [20], 0.5 µg/mL; in the data set with Candida albicans [21] it was 1 µg/mL. Also, the MIC with Candida albicans [17] is 2.44 µg/mL (≈ 7.86 µM); against Candida [19], 4 µg/mL (≈ 12.9 µM); against Candida [20], 4.16 µg/mL (≈ 13.4 µM); in the data set on Candida albicans [21] it was 5.85 µg/mL (≈ 18.8 µM). For the same compound, the MIC50 against Candida albicans [17] worked out at 2 µg/mL (≈ 6.44 µM); in the data set with Candida [19], 4 µg/mL (≈ 12.9 µM); against Candida [20] it was 4 µg/mL (≈ 12.9 µM); in the data set with Candida albicans [21], 2 µg/mL (≈ 6.44 µM). The MIC90 is 4 µg/mL (≈ 12.9 µM) in the data set on Candida albicans [17], 32 µg/mL (≈ 103 µM) against Candida [19], 8 µg/mL (≈ 25.8 µM) against Candida [20] and 4 µg/mL (≈ 12.9 µM) with Candida albicans [21].
Consider `Nc1ccc(-c2c[nH]cc2[C@@H](c2ccc(Cl)cc2Cl)n2ccnc2)cc1`, for which the Range with Candida albicans [23] was over 128 µg/mL; with Candida albicans [24] it was 128 µg/mL; with Candida [25] it was over 256 µg/mL; with Candida [26] it was over 256 µg/mL. The Resistance in the data set on Candida [2] worked out at 67%; in the data set with Candida [3], 67%; in the data set with Candida albicans [6], 80%; in the data set on Candida albicans [7], 54%. Besides, the MIC against Candida albicans [4] came out at 219 µg/mL (≈ 572 µM); in the data set with Candida [11], 256 µg/mL (≈ 668 µM); in the data set on Candida [12], 256 µg/mL (≈ 668 µM); against Candida albicans [13], 85 µg/mL (≈ 222 µM). The MIC50 in the data set on Candida albicans [4], in the data set on Candida [11], in the data set on Candida [12] and in the data set on Candida albicans [13] was over 256 µg/mL throughout. For the same compound, the MIC90 against Candida albicans [4], in the data set on Candida [11], against Candida [12] and in the data set with Candida albicans [13] was over 256 µg/mL each time. The Ratio in data set [5] amounted to 52.

(Values after ChEMBL document CHEMBL1135477, “Antifungal agents. 10. New derivatives of 1-[(aryl)[4-aryl-1H-pyrrol-3-yl]methyl]-1H-imidazole, synthesis, anti-candida activity, and quantitative structure-analysis relationship studies” (J Med Chem, 2002).)
